A short description of test [1]: Inhibition of chymotrypsin like activity of 20S proteasome. More on the design: species or system Homo sapiens. The procedure, abridged:
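Purified rabbit 20S proteasome (35 ng) incubated with the fluorogenic substrate Suc-Leu-Leu-Val-Tyr-AMC (40 μM), with or without compound. Chymotrypsin-like activity was read as substrate hydrolysis.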

Test [2] deals with Raji. Description: Induction of cell death in leukemia Raji B cells at 25 uM after 24 hrs. Format: functional, Homo sapiens. The procedure, abridged:
(§1)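 Raji B leukaemia cells grown in RPMI with 10% FBS, penicillin and streptomycin at 37 °C under 5% CO2. Treated with 25 μM compound or DMSO solvent for 24 h. Death scored by trypan blue dye exclusion: blue cells and cells with apoptotic morphology (shrinking, blebbing) on phase-contrast microscopy counted as dead.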

Test [3] has as its system Raji. In words: Increase in ubiquitinated protein bax level in leukemia Raji B cells after 4 hrs. Format: functional. The note with it: for Activity: Homo sapiens, TDE = time-dependent effect. The procedure, abridged:
(§2)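 Raji B cells (RPMI, 10% FBS, 37 °C, 5% CO2) exposed to DMSO solvent or 25 μM compound for 4 or 24 h. Whole cell extracts immunoblotted with antibodies to IκB-α, p27, Bax and ubiquitin, with actin as loading control, and quantified by densitometry.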

For test [4], the system named is Raji. In words: Increase in ubiquitinated protein p27 level in leukemia Raji B cells after 4 hrs. Format: functional. The note with it: for Activity: Homo sapiens, TDE = time-dependent effect. The procedure, abridged:
as §2

The subject of test [5] is Raji. In words: Increase in ubiquitinated protein IkBalpha level in leukemia Raji B cells after 4 hrs. Format: functional. The note with it: for Activity: Homo sapiens. The gist of the method:
as §2

The subject of test [6] is 20S proteasome (Oryctolagus cuniculus). Description: Inhibition of chymotrypsin like activity of 20S proteasome at 50 uM.
Test [7] relates to Raji. Description: Increase in ubiquitinated protein IkBalpha level in leukemia Raji B cells after 24 hrs. Format: functional, cell-based. The note with it: Homo sapiens. The gist of the method: as §2
Test [8] relates to Raji. In words: Inhibition of chymotrypsin like activity of 20S proteasome in leukemia Raji B cells at 25 uM after 24 hrs. Format: cell-based. To be noted: Homo sapiens. The procedure, abridged:
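Raji B cells dosed at 25 μM for 4 or 24 h, then harvested and lysed. Whole cell extract (10 μg) incubated with Suc-Leu-Leu-Val-Tyr-AMC (40 μM) in 50 mM Tris-HCl pH 8 at 37 °C for 2.5 h. Released AMC read at ex 380/em 460 nm.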

In test [9] the test system is Raji. Description: Induction of apoptosis in leukemia Raji B cells assessed as PARP1 ceavage after 24 hrs. Format: functional, cell-based. To be noted: Homo sapiens. The procedure, abridged: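 Raji B cells were treated with DMSO or 25 μM compound for 4 or 24 h. Whole cell extracts were immunoblotted with a polyclonal anti-PARP antibody to detect apoptosis-specific PARP cleavage, with densitometric quantification.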

The test system of test [10] is Raji. Description: Increase in ubiquitinated protein bax level in leukemia Raji B cells after 24 hrs. Format: functional, cell-based. The note with it: Homo sapiens. The gist of the method: as §2
Test [11] relates to Raji. In words: Effect on apoptosis in leukemia Raji B cells assessed as increase in caspase 3 activation after 24 hrs. Format: functional, Homo sapiens. The procedure, abridged: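 Raji B cells (RPMI, 10% FBS, 37 °C, 5% CO2) given 25 μM compound for 4 or 24 h, then harvested and lysed. Lysates incubated with Ac-DEVD-AMC (40 μM) for 2.5 h; caspase-3 activity read from fluorogenic substrate cleavage.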

In test [12] the test system is Raji. In words: Increase in cell death in leukemia Raji B cells at 25 um after 24 hrs. Format: functional, Homo sapiens. The gist of the method: as §1
Test [13] concerns Raji. Description: Increase in ubiquitinated protein p27 level in leukemia Raji B cells after 24 hrs. Format: functional, cell-based. To be noted: Homo sapiens. The gist of the method: as §2
Test [14] concerns Raji. In words: Inhibition of chymotrypsin like activity of 20S proteasome in leukemia Raji B cells at 25 uM after 4 hrs. Format: cell-based. The note with it: Homo sapiens. The gist of the method: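 Raji B cells treated with 25 μM compound for 4 h, then harvested and lysed. Whole-cell extract (10 μg) incubated with 40 μM Suc-Leu-Leu-Val-Tyr-AMC in 50 mM Tris-HCl pH 8 at 37 °C for 2.5 h. Free AMC read by fluorescence at 380 nm excitation and 460 nm emission.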

Here are results for six compounds from ChEMBL document CHEMBL1149605, “A para-amino substituent on the D-ring of green tea polyphenol epigallocatechin-3-gallate as a novel proteasome inhibitor and cancer cell apoptosis inducer” (Bioorg Med Chem, 2007).

Active and inactive are the calls of the source. The calls are words filed in the database; no cut-off is given here.

Consider `Nc1ccc(C(=O)O[C@@H]2Cc3c(O)cc(O)cc3O[C@@H]2c2cc(O)c(O)c(O)c2)cc1`, for which half-maximal inhibition in test [1] (IC50) required 840 nM. Besides, the Activity in the test on Raji [2] was 10%; in the test with Raji [3] it was “tde”; in the test on Raji [4], “tde”; in the test on Raji [5] (TDE = time-dependent effect), “tde”.

For the compound `CC(=O)Oc1cc(OC(C)=O)c2c(c1)O[C@H](c1cc(OC(C)=O)c(OC(C)=O)c(OC(C)=O)c1)[C@H](OC(=O)c1cc(OC(C)=O)c(OC(C)=O)c(OC(C)=O)c1)C2`, the inhibition (usually the change of the read-out against control, counted positive when it falls) in test [6] was under 20%.

Consider `CC(=O)Oc1cc(OC(C)=O)c2c(c1)O[C@H](c1cc(OC(C)=O)c(OC(C)=O)c(OC(C)=O)c1)[C@H](OC(=O)c1ccc(N)cc1)C2`, for which the outcome with Raji [7], in the test with Raji [9], in the test with Raji [10] and in the test on Raji [13] was Active. Also, the Fold change was determined as 3.3 in the test with Raji [3], 4.7 in the test with Raji [11], 3.5 in the test with Raji [12] and 2 with Raji [4]. Besides, the inhibition in the test with Raji [8] is 39%; in test [6], under 20%. Further, in the test on Raji [5], the outcome was inactive.

Consider `CC(C)(C)OC(=O)Nc1ccc(C(=O)O[C@@H]2Cc3c(O)cc(O)cc3O[C@@H]2c2cc(O)c(O)c(O)c2)cc1`, for which the 50% inhibitory concentration (IC50) – broadly, the concentration at which inhibition is half-maximal – in test [1] came to 3850 nM. Besides, the Activity in the test with Raji [2] is 10%; in the test on Raji [3] it was “tde”; with Raji [4], “tde”; in the test with Raji [5] (TDE = time-dependent effect), “tde”.

Take `O=C(O[C@@H]1Cc2c(O)cc(O)cc2O[C@@H]1c1cc(O)c(O)c(O)c1)c1cc(O)c(O)c(O)c1` [EPIGALOCATECHIN GALLATE]: 200 nM corresponded to half-maximal inhibition in [1] (IC50). The inhibition in the test on Raji [14] came to 4%; in the test with Raji [8], 10%.

As for `CC(=O)Oc1cc(OC(C)=O)c2c(c1)O[C@H](c1cc(OC(C)=O)c(OC(C)=O)c(OC(C)=O)c1)[C@H](OC(=O)c1ccc(NC(=O)OC(C)(C)C)cc1)C2`, the outcome in the test on Raji [7], in the test on Raji [9], in the test on Raji [10] and in the test with Raji [13] was Active. For the same compound, the Fold change in the test with Raji [3] was 3.5; with Raji [11], 5.5; with Raji [12], 5; with Raji [4], 2.1; with Raji [5], 1.4. In addition, the inhibition with Raji [8] is 65%; in test [6] it was under 20%.
